The source made the active and inactive calls. The rule behind the calls is not given here. Residues, ends and D or L forms follow the SMILES beside them.
Experiments:
[1] = biological target: Prostaglandin G/H synthase 1 (Homo sapiens) (UniProt P23219); assay: Binding affinity to COX1 (unknown origin) at 100 uM by isothermal titration calorimetry
Method in brief: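 Isothermal titration calorimetry in HEPES buffer, pH 7.4. The ligand stock is 100 μM in ethanol/HEPES (1:99). The syringe is stirred at 500 rpm and delivers 19 injections of 2 μL into the enzyme-containing cell at 120 s intervals. Heats from buffer-only control titrations are subtracted. The fit gives Ka, ΔH and ΔS. Run in triplicate.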

Mus musculus [2] = assay: Acute toxicity in Swiss albino mouse assessed as gross behavioral abnormality up to 2000 mg/kg, po administered as single dose through gavage measured continuously for first 4 hrs and periodically for 24 hrs up to 14 days; format: organism-based; conditions: in vivo
Method in brief: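 Swiss albino mice of either sex (25-35 g), housed at 22 ± 2 °C on a 12 h light/dark cycle. Per OECD 2001 guidance, groups of three received vehicle or 50, 300 or 2000 mg Kg⁻¹ after 4 h fasting. The animals were watched continuously for the first 4 h and then periodically over 24 h for gross behavioural abnormality.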

[3] = biological target: Prostaglandin G/H synthase 1 (Homo sapiens) (UniProt P23219); assay: Inhibition of COX1 in healthy human whole blood assessed as calcium ionophore A23187-stimulated TXB2 level at 1 uM preincubated for 60 mins followed by A23187 addition measured after 30 mins by ELISA; format: tissue-based
Method in brief: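 Fresh venous blood from a healthy volunteer is collected in EDTA. 1 mL samples receive compound, indomethacin or DMSO vehicle (final 1 μM). After 60 min, A23187 is added (final 50 μM). After 30 min, samples are centrifuged at 4 °C and TxB2 in plasma is measured by ELISA, read at 420 nm. Samples are run in duplicate.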

Mus musculus [4] = assay: Analgesic activity in Swiss albino mouse assessed as reduction in capsaicin-induced paw licking at 5 to 10 mg/kg, ip dosed 30 mins before capsaicin injection measured for 10 mins in presence of substance P pre-treated 30 mins before compound dosing; format: functional, organism-based
Method in brief: (§1)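 Mice of either sex (25-35 g), 5 per group. The modulator is given 30 min before the test compound, and capsaicin 30 min after that: substance P 10 µg/kg, L-arginine 40 mg/kg, L-NAME 20 mg/kg, veratrine 125 µg/kg, A23187 20 µg/kg, glipizide 30 µg/kg. Capsaicin is 1.6 μg in 20 μL intraplantar. Paw lickings are counted for 10 min.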

[5] = biological target: T1, Prostaglandin G/H synthase 2 (Homo sapiens, UniProt P35354); assay: Inhibition of human recombinant COX2 assessed as reduction in PGH2-derived PGF2alpha using arachidonic acid as substrate preincubated for 10 mins followed by substrate addition measured after 2 mins by enzyme immunoassay
T1 sequence (P35354 whole entry): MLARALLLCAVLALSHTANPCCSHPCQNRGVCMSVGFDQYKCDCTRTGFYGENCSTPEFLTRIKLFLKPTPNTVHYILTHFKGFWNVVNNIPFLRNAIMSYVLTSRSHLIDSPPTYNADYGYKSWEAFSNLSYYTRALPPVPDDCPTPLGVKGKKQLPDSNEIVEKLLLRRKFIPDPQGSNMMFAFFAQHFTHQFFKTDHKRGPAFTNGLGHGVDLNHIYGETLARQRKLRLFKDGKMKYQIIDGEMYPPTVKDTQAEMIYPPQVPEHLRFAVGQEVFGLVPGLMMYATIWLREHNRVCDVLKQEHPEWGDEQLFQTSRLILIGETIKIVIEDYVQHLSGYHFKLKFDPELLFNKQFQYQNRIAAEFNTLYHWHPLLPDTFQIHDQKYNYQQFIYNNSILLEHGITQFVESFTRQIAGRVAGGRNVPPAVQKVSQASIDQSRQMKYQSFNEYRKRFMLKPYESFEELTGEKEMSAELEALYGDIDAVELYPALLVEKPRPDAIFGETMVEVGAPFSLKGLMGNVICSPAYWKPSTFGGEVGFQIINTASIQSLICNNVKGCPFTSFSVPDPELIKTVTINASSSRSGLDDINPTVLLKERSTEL

Mus musculus [6] = assay: Acute toxicity in Swiss albino mouse assessed as structural abnormality in liver up to 2000 mg/kg, po administered as single dose through gavage measured after 14 days by haematoxylin and eosin staining based assay; format: organism-based; conditions: in vivo, 336 h
Method in brief: (§2)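 Mice given vehicle or 50, 300 or 2000 mg Kg⁻¹ after 4 h fasting, three per group, following OECD 2001 guidance. At 14 days, one control animal and one 2000 mg Kg⁻¹ animal were sacrificed. Myocardium, liver and kidney were examined histologically by H and E staining.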

Mus musculus [7] = assay: Acute toxicity in Swiss albino mouse assessed as structural abnormality in myocardium up to 2000 mg/kg, po administered as single dose through gavage measured after 14 days by haematoxylin and eosin staining based assay; format: organism-based; conditions: in vivo, 336 h; method in brief: as §2
Mus musculus [8] = assay: Analgesic activity in Swiss albino mouse assessed as reduction in capsaicin-induced paw licking at 5 to 10 mg/kg, ip dosed 30 mins before capsaicin injection measured for 10 mins in presence of voltage-gated sodium channel opener veratrine pre-treated 30 mins before compound dosing; format: functional, organism-based; method in brief: as §1
Mus musculus [9] = assay: Analgesic activity in Swiss albino mouse assessed as reduction in formalin-induced paw flinches in neurogenic phase at 5 mg/kg, ip dosed 30 mins before formalin injection measured up to 5 mins; format: functional, organism-based
Method in brief: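 Swiss albino mice of either sex (25-35 g). 20 μL of 2% formalin is injected into the plantar surface of the right hind paw 30 min after treatment. Hind paw flinches are counted for the neurogenic phase (0-5 min) and the inflammatory phase (15-30 min). Results are given as mean ± SEM.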

Mus musculus [10] = assay: Antiinflammatory activity in Swiss albino mouse assessed as reduction in carrageenan-induced paw edema by measuring paw thickness at 5 mg/kg, ip dosed 30 mins before carrageenan injection measured up to 300 mins by vernier calliper method relative to control; format: functional
Mus musculus [11] = assay: Analgesic activity in Swiss albino mouse assessed as reduction in capsaicin-induced paw licking at 5 mg/kg, ip dosed 30 mins before capsaicin injection measured for 10 mins relative to control; format: functional
Method in brief: (§3)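 Swiss albino mice of either sex (25-35 g), kept at 22 ± 2 °C on a 12 h light/dark cycle with free food and water. 5 animals per group. Capsaicin (1.6 μg in 20 μL) is injected into the plantar surface of the hind paw. Pain is scored as the number of paw lickings over 10 min.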

Mus musculus [12] = assay: Analgesic activity in Swiss albino mouse assessed as reduction in capsaicin-induced paw licking at 5 to 10 mg/kg, ip dosed 30 mins before capsaicin injection measured for 10 mins in presence of […] A23187 pre-treated 30 mins before compound dosing; format: functional, organism-based; method in brief: as §1
Mus musculus [13] = assay: Analgesic activity in Swiss albino mouse assessed as reduction in capsaicin-induced paw licking at 5 to 10 mg/kg, ip dosed 30 mins before capsaicin injection measured for 10 mins; format: functional, organism-based; method in brief: as §3

Chain of Prostaglandin G/H synthase 1 (Homo sapiens) (P23219 whole entry): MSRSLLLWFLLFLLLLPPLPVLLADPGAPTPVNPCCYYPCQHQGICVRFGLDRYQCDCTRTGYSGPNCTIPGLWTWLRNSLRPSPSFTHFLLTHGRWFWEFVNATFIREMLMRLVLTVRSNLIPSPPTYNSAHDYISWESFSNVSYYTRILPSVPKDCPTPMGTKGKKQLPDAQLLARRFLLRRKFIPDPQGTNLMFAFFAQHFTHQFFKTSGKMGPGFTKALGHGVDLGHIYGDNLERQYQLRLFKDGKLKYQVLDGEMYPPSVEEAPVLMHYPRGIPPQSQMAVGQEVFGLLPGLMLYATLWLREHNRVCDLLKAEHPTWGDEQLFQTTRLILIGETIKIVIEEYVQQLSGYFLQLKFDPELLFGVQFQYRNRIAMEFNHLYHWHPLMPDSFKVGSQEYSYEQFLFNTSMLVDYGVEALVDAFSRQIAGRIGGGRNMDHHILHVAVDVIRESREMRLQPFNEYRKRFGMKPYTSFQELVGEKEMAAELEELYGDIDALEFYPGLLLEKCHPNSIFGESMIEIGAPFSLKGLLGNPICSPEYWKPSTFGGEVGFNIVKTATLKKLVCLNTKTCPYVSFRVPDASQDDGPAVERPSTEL

## COC(=O)[C@H](CC(C)C)NC(=O)[C@H](Cc1ccccc1)NC(=O)CNC(=O)CN (H-GGFL-OMe)
[1]
  Ka: 0.41 ×10³ /M
Mus musculus [2]
  Activity: Non-toxic
[3]
  Activity: 5.8 ng/mL
Mus musculus [4]
  Activity: inactive
[5]
  IC50: 60 nM
Mus musculus [6]
  Activity: Non-toxic
Mus musculus [7]
  Activity: Non-toxic
Mus musculus [8]
  Activity: Active
Mus musculus [9]
  Activity: inactive
Mus musculus [10]
  inhibition in vivo at 5 mg/kg: 60%
Mus musculus [11]
  inhibition in vivo at 5 mg/kg: 80%
Mus musculus [12]
  Activity: Active
Mus musculus [13]
  Activity: Active

Source: ChEMBL document CHEMBL3808358, “Rational Design of Small Peptides for Optimal Inhibition of Cyclooxygenase-2: Development of a Highly Effective Anti-Inflammatory Agent” (J Med Chem, 2016)
